From ChEMBL document CHEMBL1122621, “Antihypertensive activities of phenyl aminoethyl sulfides, a class of synthetic substrates for dopamine beta-hydroxylase” (J Med Chem, 1984) come the findings set out here.

The term Km denotes the concentration of substrate that gives half-maximal velocity.

The target of data set [1] is T1, Monoamine oxidase (Bos taurus, UniProt P56560+P21398).
T1 sequence (P56560 whole entry): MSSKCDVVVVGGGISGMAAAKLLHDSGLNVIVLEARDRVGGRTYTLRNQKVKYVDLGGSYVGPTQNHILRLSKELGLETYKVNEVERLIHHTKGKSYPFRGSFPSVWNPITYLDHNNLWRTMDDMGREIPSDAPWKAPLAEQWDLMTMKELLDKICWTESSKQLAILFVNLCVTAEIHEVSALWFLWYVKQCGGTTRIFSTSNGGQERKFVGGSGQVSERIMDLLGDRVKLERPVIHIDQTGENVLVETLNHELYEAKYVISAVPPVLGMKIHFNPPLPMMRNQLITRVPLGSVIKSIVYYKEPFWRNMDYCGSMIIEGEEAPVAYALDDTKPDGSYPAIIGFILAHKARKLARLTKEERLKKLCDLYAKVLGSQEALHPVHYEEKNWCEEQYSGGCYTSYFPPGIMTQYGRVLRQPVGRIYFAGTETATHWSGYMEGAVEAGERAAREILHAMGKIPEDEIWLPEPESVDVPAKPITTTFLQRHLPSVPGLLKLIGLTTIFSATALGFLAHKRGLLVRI
T1 sequence (P21398 whole entry): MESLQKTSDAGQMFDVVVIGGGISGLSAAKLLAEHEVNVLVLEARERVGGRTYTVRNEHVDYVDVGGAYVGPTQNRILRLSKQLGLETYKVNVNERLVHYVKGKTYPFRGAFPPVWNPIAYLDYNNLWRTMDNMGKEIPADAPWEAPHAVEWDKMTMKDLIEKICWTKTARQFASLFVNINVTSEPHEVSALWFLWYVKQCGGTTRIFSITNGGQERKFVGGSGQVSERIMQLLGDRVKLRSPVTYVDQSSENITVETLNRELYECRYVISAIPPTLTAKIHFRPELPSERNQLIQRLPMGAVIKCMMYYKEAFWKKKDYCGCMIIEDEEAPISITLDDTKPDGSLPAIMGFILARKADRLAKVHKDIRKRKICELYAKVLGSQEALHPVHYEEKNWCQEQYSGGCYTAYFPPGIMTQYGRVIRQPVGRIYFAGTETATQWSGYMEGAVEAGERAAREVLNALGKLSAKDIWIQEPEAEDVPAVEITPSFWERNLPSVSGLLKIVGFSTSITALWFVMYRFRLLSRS
Put plainly: Compound was evaluated as substrate for monoamine oxidase (MAO) from bovine […] and the enzymatic kinetic constant was reported as Kcat. Type of data set: protein assay. The settings on record: cattle. The essentials: (§1)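 Bovine MAO, a mixed A/B isozyme preparation, commercial. Oxygen monitor assay in 0.1 M potassium phosphate pH 7.2, air-saturated, 37 °C. kcat and Km from computer fit to hyperbolic Michaelis-Menten equation. kcat based on total protein, assuming MW 290 000.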

The target of data set [2] is T2, Dopamine beta-hydroxylase (Bos taurus) (UniProt P15101).
T2 sequence (whole entry): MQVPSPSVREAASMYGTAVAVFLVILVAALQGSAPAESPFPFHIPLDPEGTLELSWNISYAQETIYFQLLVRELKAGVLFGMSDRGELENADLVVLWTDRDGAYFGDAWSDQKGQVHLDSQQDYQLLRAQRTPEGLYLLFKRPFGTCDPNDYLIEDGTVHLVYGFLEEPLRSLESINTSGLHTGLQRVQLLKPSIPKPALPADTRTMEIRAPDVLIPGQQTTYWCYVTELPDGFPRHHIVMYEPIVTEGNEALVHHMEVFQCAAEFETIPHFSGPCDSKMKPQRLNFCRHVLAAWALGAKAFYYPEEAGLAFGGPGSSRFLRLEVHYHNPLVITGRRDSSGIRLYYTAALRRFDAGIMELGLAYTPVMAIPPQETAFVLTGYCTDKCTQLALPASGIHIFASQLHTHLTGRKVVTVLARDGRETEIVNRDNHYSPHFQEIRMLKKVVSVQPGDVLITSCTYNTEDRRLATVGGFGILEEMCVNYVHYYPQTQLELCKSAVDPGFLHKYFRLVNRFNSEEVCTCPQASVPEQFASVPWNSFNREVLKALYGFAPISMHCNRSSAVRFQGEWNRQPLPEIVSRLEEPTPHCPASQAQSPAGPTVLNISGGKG
The experiment in a line: Compound was evaluated as substrate for Dopamine beta hydroxylase (DBH) from bovine adrenals and the enzymatic kinetic constant was reported as Kcat.

The nature of data set [3]: Ratio of the kinetic parameter Kcat to the Km on substrate […] from bovine adrenals. Type of data set: tissue-based. The settings on record: Adrenal gland.
Data set [4] in a line: Ratio of the kinetic parameter Kcat to the Km on substrate dopamine monoamine oxidase.
The target in the next data set is T3, monoamine oxidase (MAO) (Bos taurus, UniProt P21398+P56560).
T3 sequence (P56560 whole entry): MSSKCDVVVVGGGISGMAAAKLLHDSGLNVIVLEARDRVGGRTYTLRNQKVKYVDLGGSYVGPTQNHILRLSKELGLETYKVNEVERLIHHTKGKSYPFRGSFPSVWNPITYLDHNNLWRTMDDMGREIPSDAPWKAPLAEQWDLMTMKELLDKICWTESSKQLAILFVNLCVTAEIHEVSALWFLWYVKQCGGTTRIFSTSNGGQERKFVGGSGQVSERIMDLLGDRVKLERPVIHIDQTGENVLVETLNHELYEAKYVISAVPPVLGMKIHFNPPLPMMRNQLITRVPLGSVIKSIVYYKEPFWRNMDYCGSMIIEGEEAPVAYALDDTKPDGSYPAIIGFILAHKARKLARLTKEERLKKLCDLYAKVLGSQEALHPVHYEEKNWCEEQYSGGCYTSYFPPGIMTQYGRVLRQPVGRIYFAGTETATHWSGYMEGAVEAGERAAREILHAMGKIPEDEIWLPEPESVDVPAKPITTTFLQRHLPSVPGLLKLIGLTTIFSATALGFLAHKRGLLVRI
T3 sequence (P21398 whole entry): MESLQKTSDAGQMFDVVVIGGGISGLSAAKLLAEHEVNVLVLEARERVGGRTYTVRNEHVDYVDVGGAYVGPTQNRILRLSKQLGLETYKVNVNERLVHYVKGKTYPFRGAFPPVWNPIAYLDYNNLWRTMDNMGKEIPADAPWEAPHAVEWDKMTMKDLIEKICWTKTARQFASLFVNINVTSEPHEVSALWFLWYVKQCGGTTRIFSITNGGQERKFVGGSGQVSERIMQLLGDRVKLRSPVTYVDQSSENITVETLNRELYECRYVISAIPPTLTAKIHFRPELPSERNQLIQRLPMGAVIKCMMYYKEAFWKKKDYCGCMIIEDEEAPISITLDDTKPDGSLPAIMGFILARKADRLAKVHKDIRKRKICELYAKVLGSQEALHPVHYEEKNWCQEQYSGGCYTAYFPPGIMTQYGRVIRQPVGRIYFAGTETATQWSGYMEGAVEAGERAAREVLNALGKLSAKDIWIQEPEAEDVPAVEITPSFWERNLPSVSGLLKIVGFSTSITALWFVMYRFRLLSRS
Put plainly: Compound was evaluated as substrate for monoamine oxidase (MAO) from bovine […] and the enzymatic kinetic constant was reported as Km. Format: protein assay. The settings on record: cattle. The essentials:
as §1

Data set [5] addresses T1, Monoamine oxidase. The experiment in a line: Compound was evaluated as substrate for monoamine oxidase (MAO) from bovine […] and the enzymatic kinetic constant was reported as Km; c = Compounds displayed no trace of substrate activity even at high enzyme concentrations. The conditions noted are these: cattle. Format: protein assay. The essentials: as §1
Data set [6] has as its target T1, Monoamine oxidase. Put plainly: Compound was evaluated as substrate for monoamine oxidase (MAO) from bovine […] and the enzymatic kinetic constant was reported as Kcat; c = Compounds displayed no trace of substrate activity even at high enzyme concentrations. Format: protein assay. The conditions noted are these: cattle. The essentials:
as §1

The nature of data set [7]: Ratio of the kinetic parameter Kcat to the Km on substrate dopamine monoamine oxidase; c = Compounds displayed no trace of substrate activity even at high enzyme concentrations.
Substrate in data set [8]: NCCSc1ccccc1
Put plainly: (§2) Compound was evaluated as substrate for Dopamine beta hydroxylase (DBH) from bovine adrenals and the enzymatic kinetic constant was reported as Km. Format: tissue-based. The conditions noted are these: Adrenal gland.

Substrate in data set [9]: CC(N)CSc1ccccc1
The data set is described as §2. Format: tissue-based. The conditions noted are these: Adrenal gland.

Substrate in data set [10]: NCCCc1ccccc1
The description is as §2. Type of data set: tissue-based. The conditions noted are these: Adrenal gland.

Substrate in data set [11]: NCCSc1ccc(O)cc1
Described as §2. The settings on record: Adrenal gland. Type of data set: tissue-based.

Substrate in data set [12]: NCCc1ccccc1
Described as §2. Format: tissue-based. The conditions noted are these: Adrenal gland.

Substrate in data set [13]: NCCc1ccc(O)cc1
The data set is described as §2. Type of data set: tissue-based. The conditions noted are these: Adrenal gland.

Substrate in data set [14]: CC(N)CSc1ccc(O)cc1
The description is as §2. Type of data set: tissue-based. The conditions noted are these: Adrenal gland.

With `NCCSc1ccc(O)cc1`, the k cat at Monoamine oxidase [1] was 0.22 s⁻¹; in data set [2], 36 s⁻¹. Moreover, the Ratio in data set [3] stood at 8300 M⁻¹ s⁻¹; in [4], 4500 M⁻¹ s⁻¹. For the same molecule, the Michaelis-Menten constant (Km) at monoamine oxidase (MAO) was found to be 0.049 mM.

Consider `NCCc1ccccc1` [PHENETHYLAMINE], for which the k cat amounted to 0.23 s⁻¹ on Monoamine oxidase [1] and 65 s⁻¹ in [2]. Moreover, the Ratio in data set [3] worked out at 9300 M⁻¹ s⁻¹; in data set [4] it was 100 M⁻¹ s⁻¹. The Km on monoamine oxidase (MAO) was 2.2 mM.

Turning to `CC(N)CSc1ccccc1` (racemic), the figures for the k cat (in data set [2]; at Monoamine oxidase [6]) were 20 s⁻¹ and “No activity”, respectively. In addition, the results for the Ratio in [3] and in data set [7] were 1000 M⁻¹ s⁻¹ and “No activity”, respectively. Moreover, the Km result on Monoamine oxidase [5] is recorded as “No activity”.

In [2], `NCCc1ccc(O)cc1` had a k cat of 85 s⁻¹. For the same molecule, in data set [3], the Ratio was found to be 42000 M⁻¹ s⁻¹.

As to `NCCCc1ccccc1`, the results for the k cat (at Monoamine oxidase [1]; in data set [2]) were 0.17 s⁻¹ and 12 s⁻¹, respectively. For the same molecule, the Ratio turned out to be 590 M⁻¹ s⁻¹ in data set [3] and 580 M⁻¹ s⁻¹ in [4]. Also, the Km on monoamine oxidase (MAO) stood at 0.29 mM.

Consider `CC(N)CSc1ccc(O)cc1` (racemic), for which the k cat in data set [2] was 44 s⁻¹; on Monoamine oxidase [6], “No activity”. Also, the Ratio in data set [3] is 6700 M⁻¹ s⁻¹; in data set [7] it was “No activity”. At Monoamine oxidase [5], the Km entry is recorded as “No activity”.

Regarding `NCCSc1ccccc1`, the k cat at Monoamine oxidase [1] was found to be 0.43 s⁻¹; in data set [2], 39 s⁻¹. The Ratio is 2300 M⁻¹ s⁻¹ in data set [3] and 7300 M⁻¹ s⁻¹ in data set [4]. Further, the Km at monoamine oxidase (MAO) was 0.055 mM.

B1: Dopamine beta-hydroxylase (Bos taurus), P15101 (protein)
chain: MQVPSPSVREAASMYGTAVAVFLVILVAALQGSAPAESPFPFHIPLDPEGTLELSWNISYAQETIYFQLLVRELKAGVLFGMSDRGELENADLVVLWTDRDGAYFGDAWSDQKGQVHLDSQQDYQLLRAQRTPEGLYLLFKRPFGTCDPNDYLIEDGTVHLVYGFLEEPLRSLESINTSGLHTGLQRVQLLKPSIPKPALPADTRTMEIRAPDVLIPGQQTTYWCYVTELPDGFPRHHIVMYEPIVTEGNEALVHHMEVFQCAAEFETIPHFSGPCDSKMKPQRLNFCRHVLAAWALGAKAFYYPEEAGLAFGGPGSSRFLRLEVHYHNPLVITGRRDSSGIRLYYTAALRRFDAGIMELGLAYTPVMAIPPQETAFVLTGYCTDKCTQLALPASGIHIFASQLHTHLTGRKVVTVLARDGRETEIVNRDNHYSPHFQEIRMLKKVVSVQPGDVLITSCTYNTEDRRLATVGGFGILEEMCVNYVHYYPQTQLELCKSAVDPGFLHKYFRLVNRFNSEEVCTCPQASVPEQFASVPWNSFNREVLKALYGFAPISMHCNRSSAVRFQGEWNRQPLPEIVSRLEEPTPHCPASQAQSPAGPTVLNISGGKG
For the molecule B1, the Km worked out at 17.2 mM in data set [8]; 19.1 mM in [9]; 20.4 mM in data set [10]; 4.4 mM in [11]; 7 mM in data set [12]; 2 mM in data set [13]. Besides, the Km in [14] worked out at 6.5 mM.
